Results of several laboratories.
Each line is one published result; the experiments were not run side by side.
Target: Tyrosine-protein kinase receptor TYRO3 (TYRO3, Homo sapiens, UniProt Q06418)

CC(C)(C)c1nc(-c2cccc(NS(=O)(=O)c3c(F)cccc3F)c2F)c(-c2ccnc(N)n2)s1  remaining activity (enzyme activity, inhibitor, radiometric; 1 µM): 90%
O=C1NC(=O)c2cc(Nc3ccc(F)cc3)c(Nc3ccc(F)cc3)cc21  remaining signal (cell-free assay; 0.5 µM): 94.8%
CC1CCCN1c1nccc(-c2cnn3ncccc23)n1 (centres unmarked)  remaining binding (binding; 1 µM): 79%
Cc1ccc(C(=O)NCc2ccsc2)cc1C#Cc1cn(C(C)C)c2ncnc(N)c12  activity vs control (enzyme activity, inhibitor; 1 µM): 89%
COc1cccc(CNC(=O)c2nc3scc(COCc4ccc(C(=O)O)cc4)c3c(=O)[nH]2)c1  remaining binding (cell-free assay, competition with immobilised ligand; 1 µM): 100%
CC/C(=N\NC(=O)NCc1cccc(O)c1)c1ccc(O)c(C)c1O  inhibition (enzyme activity, inhibitor; 0.1 µM): 2.7%
Cn1c2c(c3ccc(Cl)c(Cl)c31)C(C#N)C(C)(C)NC2=O (centres unmarked)  ΔTm (thermal stability, DSF; 10 µM): 0.5 °C
COc1cc2ncnc(Nc3ccc(Oc4ccccc4)cc3C)c2cc1OC  inhibition (enzyme activity, inhibitor; 1 µM): 70%
Oc1cccc(-c2nc(N3CCOCC3)c3oc4ncccc4c3n2)c1  remaining signal (cell-free assay; 0.5 µM): 102%
CCN(CC)c1ccc(C2=NNC(=O)CC2C)cc1[N+](=O)[O-] (centres unmarked)  remaining activity (enzyme activity, inhibitor; 10 µM): 95%
Cc1cc(NC(=O)c2cccc3cc(-c4cccc5[nH]nc(N)c45)ccc23)ccc1F  activity vs control (enzyme activity, inhibitor; 0.1 µM): 99%
O=C1CCc2cc(Nc3cc(OC4CCOCC4)c([N+](=O)[O-])cc3Cl)ccc2N1  remaining binding (cell-free assay, competition with immobilised ligand; 1 µM): 100%
Cn1c2c(c3ccc(Cl)c(Cl)c31)C(C#N)C1(CCN(C(=O)OC(C)(C)C)CC1)NC2=O (racemic)  ΔTm (thermal stability, DSF; 10 µM): 0 °C
COc1cc2nccc(Oc3ccc(NC(=O)c4c5n(n(-c6ccc(F)cc6)c4=O)CCCC5)cc3)c2cc1OC  inhibition (enzyme activity, inhibitor; 0.1 µM): 71%
CC(C)c1ccc(NC(=O)c2cccs2)c(-c2nc3ccccc3[nH]c2=O)c1  activity vs control (enzyme activity, inhibitor; 1 µM): 103%
C=CC(=O)Nc1cc(Nc2nccc(Nc3cc(Cl)c(F)cc3C(C)(C)O)n2)c(OC)cc1N1CC[C@@H](N(C)C)C1  inhibition (enzyme activity, inhibitor; 1 µM): 5%
Nc1cnc(N2CCc3cc(S(=O)(=O)Nc4c(F)cc(Cl)cc4F)cc(N4CCCC4=O)c32)nc1  remaining binding (cell-free assay, competition with immobilised ligand; 1 µM): 100%
Cc1cnc(NC2CCOCC2)nc1-n1cnc(C(=O)NC(CN)c2cc(F)cc(Cl)c2)c1 (centres unmarked)  remaining activity (enzyme activity, inhibitor, radiometric; 1 µM): 118%
COCCOc1nc(-c2ccc(Cl)nc2)nc2c1CN(C(=O)c1ncn3ccccc13)CC2  remaining binding (cell-free assay, competition with immobilised ligand; 0.1 µM): 100%
Cc1ccc(Nc2nccc(N(C)c3ccc4c(C)n(C)nc4c3)n2)cc1S(N)(=O)=O  inhibition (cell-free assay; 0.3 µM): 26%
Cc1sc(C(=O)NC2COC2)cc1-n1cc(NC(=O)Nc2c(F)cccc2Cl)cn1  remaining activity (enzyme activity, inhibitor; 10 µM): 98.8%
CCCOc1ccc([C@H]2[C@H](C(=O)O)[C@@H](c3ccc4c(c3)OCO4)CN2CC(=O)Nc2c(CC)cccc2CC)cc1  remaining binding (cell-free assay, competition with immobilised ligand; 1 µM): 100%
CNC(=O)c1cc(Oc2ccc(NC(=O)Nc3ccc(Cl)c(C(F)(F)F)c3)cc2)ccn1  remaining signal (cell-free assay; 0.5 µM): 91.7%
C[C@@]1(Cc2ccc(C#N)cc2)C(=O)N(c2cc(Cl)cc(Cl)c2)c2ncc(C(=O)NC3(c4nc(C5CCC5)no4)CC3)n21  remaining binding (cell-free assay, competition with immobilised ligand; 1 µM): 100%
O=C(Nc1cnn(-c2csc(C(=O)NC3COC3)c2)c1)Nc1c(F)cccc1Cl  remaining activity (enzyme activity, inhibitor; 5 µM): 68.4%
CCCCN(CCCC)C(=O)CN1C[C@@H](c2cc(OC)c3c(c2)OCO3)[C@H](C(=O)O)[C@H]1CC(C)(C)CCC  remaining binding (cell-free assay, competition with immobilised ligand; 1 µM): 97.1%
Cn1c2c(Cl)c(Cl)ccc2c2cc(N)[nH]c(=O)c21  ΔTm (thermal stability, DSF; 10 µM): 1.1 °C
Cc1c[nH]c2nccc(Oc3c(F)cc(Nc4cc(Cl)nc(N)n4)cc3F)c12  remaining binding (cell-free assay, competition with immobilised ligand; 0.1 µM): 100%
CCN(CC)CCNC(=O)c1c(C)[nH]c(/C=C2\C(=O)Nc3ccc(F)cc32)c1C  inhibition (cell-free assay; 0.3 µM): 72%
